Measured values reported in article PMC3822625 (Journal of Cellular and Molecular Medicine, 2010).

Tests used:
P-gp = P-gp (Homo sapiens, UniProt P08183); experiment: Calcein-AM assay by flow cytometry in CEM/ADR5000 cells; conditions: CCRF-CEM and CEM/ADR5000 cells, result in words
[1] = molecular target: P-gp expressed in porcine capillaries (Sus scrofa, UniProt K7GMM7); experiment: NBD-CSA transport in porcine brain capillaries; assay type: cell-based; conditions: confocal microscopy, result in words
In short: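 Porcine brain capillaries incubated with test compound and the fluorescent P-gp substrate NBD-CSA. Transport into the capillary lumen imaged by confocal microscopy (transmitted light, fluorescence, overlay) and quantified by fluorospectrometry. Negative-control capillaries stained with NBD-CSA only, same time course.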

[2] = test system: Tg(fli1:EGFP) zebrafish embryos; experiment: Zebrafish embryo in vivo angiogenesis assay

Chain of P-gp (P08183 whole entry): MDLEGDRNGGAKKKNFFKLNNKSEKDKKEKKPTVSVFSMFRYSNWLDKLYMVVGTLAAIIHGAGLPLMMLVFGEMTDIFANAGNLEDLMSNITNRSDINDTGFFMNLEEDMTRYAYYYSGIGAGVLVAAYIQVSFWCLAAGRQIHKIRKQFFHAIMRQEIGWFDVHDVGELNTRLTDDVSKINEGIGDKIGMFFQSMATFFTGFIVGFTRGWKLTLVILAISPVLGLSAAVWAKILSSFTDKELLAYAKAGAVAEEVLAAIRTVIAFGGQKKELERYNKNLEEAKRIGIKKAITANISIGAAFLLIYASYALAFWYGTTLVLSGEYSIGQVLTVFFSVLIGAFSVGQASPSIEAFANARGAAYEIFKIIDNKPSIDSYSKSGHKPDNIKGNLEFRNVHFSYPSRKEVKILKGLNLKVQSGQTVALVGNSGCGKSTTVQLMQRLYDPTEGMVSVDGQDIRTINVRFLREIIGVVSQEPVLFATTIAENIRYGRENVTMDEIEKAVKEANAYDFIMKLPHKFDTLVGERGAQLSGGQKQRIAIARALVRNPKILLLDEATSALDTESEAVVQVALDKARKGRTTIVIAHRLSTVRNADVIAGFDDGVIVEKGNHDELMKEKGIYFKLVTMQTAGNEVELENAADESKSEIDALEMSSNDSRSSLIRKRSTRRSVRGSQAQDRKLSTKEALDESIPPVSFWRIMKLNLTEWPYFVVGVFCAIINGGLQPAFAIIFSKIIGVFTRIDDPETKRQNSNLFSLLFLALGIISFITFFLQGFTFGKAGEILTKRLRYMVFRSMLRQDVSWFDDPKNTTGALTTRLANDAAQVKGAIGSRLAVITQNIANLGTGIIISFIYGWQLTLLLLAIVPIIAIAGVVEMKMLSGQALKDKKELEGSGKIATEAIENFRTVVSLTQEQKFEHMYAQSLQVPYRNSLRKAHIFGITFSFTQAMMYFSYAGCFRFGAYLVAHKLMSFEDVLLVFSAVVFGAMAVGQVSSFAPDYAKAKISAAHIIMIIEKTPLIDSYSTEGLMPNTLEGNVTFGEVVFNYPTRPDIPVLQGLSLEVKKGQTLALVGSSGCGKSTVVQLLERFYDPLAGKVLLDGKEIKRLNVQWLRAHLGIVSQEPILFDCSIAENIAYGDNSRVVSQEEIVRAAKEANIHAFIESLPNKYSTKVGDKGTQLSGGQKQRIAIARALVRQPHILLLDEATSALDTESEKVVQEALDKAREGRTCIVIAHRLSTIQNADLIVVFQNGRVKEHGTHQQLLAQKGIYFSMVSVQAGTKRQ
Chain of P-gp expressed in porcine capillaries (K7GMM7 1-1248): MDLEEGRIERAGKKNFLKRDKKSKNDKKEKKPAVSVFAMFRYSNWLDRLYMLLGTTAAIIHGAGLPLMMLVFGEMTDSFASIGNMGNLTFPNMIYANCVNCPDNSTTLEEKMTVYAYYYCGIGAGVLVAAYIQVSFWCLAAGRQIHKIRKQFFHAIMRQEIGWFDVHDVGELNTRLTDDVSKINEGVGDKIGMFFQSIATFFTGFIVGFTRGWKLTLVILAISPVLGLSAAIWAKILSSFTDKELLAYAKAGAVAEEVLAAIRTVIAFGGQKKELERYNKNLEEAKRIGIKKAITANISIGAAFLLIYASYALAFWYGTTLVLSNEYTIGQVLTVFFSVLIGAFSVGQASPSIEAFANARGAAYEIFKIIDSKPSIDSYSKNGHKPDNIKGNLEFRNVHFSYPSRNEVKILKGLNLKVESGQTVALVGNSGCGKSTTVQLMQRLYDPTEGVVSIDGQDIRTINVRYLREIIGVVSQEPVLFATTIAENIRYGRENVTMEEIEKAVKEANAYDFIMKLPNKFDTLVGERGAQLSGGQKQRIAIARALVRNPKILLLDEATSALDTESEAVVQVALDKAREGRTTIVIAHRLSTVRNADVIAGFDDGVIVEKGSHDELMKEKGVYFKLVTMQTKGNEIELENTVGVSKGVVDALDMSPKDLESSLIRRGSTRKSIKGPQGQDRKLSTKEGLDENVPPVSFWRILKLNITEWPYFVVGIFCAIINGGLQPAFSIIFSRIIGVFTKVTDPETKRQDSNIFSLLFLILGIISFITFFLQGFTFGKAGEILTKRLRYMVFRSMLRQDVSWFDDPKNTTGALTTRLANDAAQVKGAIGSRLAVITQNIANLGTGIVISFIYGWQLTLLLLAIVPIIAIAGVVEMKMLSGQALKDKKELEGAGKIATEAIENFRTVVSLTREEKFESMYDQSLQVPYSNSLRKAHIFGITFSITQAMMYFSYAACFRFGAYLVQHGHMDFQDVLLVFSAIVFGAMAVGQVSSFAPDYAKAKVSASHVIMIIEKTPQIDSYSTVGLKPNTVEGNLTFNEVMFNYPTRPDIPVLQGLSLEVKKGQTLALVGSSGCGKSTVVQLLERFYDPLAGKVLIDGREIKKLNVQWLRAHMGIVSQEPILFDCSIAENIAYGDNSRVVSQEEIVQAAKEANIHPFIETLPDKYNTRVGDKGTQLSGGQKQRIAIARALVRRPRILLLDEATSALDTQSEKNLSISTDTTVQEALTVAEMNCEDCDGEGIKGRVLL

For `C[C@@H]1CC[C@H]2[C@@H](C)C(=O)O[C@@H]3O[C@@]4(C)CC[C@@H]1[C@]32OO4` [Compound 1, artemisinin], the “P-gp inhibition (calcein accumulation)” value (P-gp) was “do not act as P-gp inhibitors”.
`C/C=C/C[C@@H](C)C(=O)[C@H]1C(=O)N[C@@H](C(C)C)C(=O)N(C)CC(=O)N(C)[C@@H](CC(C)C)C(=O)N[C@@H](C(C)C)C(=O)N(C)[C@@H](CC(C)C)C(=O)N[C@@H](C)C(=O)N[C@H](C)C(=O)N(C)[C@@H](CC(C)C)C(=O)N(C)[C@@H](CC(C)C)C(=O)N(C)[C@@H](C(C)C)C(=O)N1C` [PSC-833] was tested, and the “Inhibition of luminal P-gp (NBD-CSA transport)” value [1] was “inhibited”.
In the case of `Cc1cc(C)c(/C=C2\C(=O)Nc3ccccc32)[nH]1` [SU5416], the “Formation of ISVs at 28 hpf” value ([2]; 10 μg/ml, 28 hpf, result in words) is reported as “completely blocked formation of ISVs”, the “ISV sprouting at 48 hpf” value ([2]; 10 μg/ml, 48 hpf, compared to control embryos, result in words) is reported as “sprouted only minimally” and the Heart rate ([2]; 10 μg/ml, result in words) is reported as “not affected”. For the same compound, the Oedema ([2]; 10 μg/ml, result in words) was “rarely observed”.
With `CC1=CO[C@@H]2O[C@@]3(C)CC[C@H]4[C@H](C)CC[C@@H]1[C@@]24OO3` [Compound 4, anhydrodihydroartemisinin] the “Dead = number of dead embryos up to 48 hpf” value (shortened to “Dead = number”) ([2]; 50 μg/ml, N=10 embryos) was 2 and the “Dead = number” value ([2]; 75 μg/ml, N=10 embryos) was 5.
With `C[C@H]1[C@H](OC(=O)CCC(=O)O)O[C@@H]2O[C@@]3(C)CC[C@H]4[C@H](C)CC[C@@H]1[C@@]24OO3` [Artesunate, artesunate] the “P-gp inhibition (calcein accumulation)” value (P-gp) was “do not act as P-gp inhibitors”, the “Dead = number” value ([2]; 25 μg/ml, N=20 embryos) was 1 and the “Dead = number” value ([2]; 50 μg/ml, N=20 embryos) was 1. For the same compound, the “Dead = number” value ([2]; 100 μg/ml, N=20 embryos) was 1, the “Dead = number” value ([2]; 200 μg/ml, N=10 embryos) was 1 and the Anti-angiogenic effect ([2]; overall assessment over the dose range, result in words) was “dose-dependent anti-angiogenic effects”.
